Calls of active or inactive are those of the source. The rule behind the calls is not given here.
Columns and labels:
[1] = test system: A549; assay: Antiproliferative activity against human A549 cells assessed as reduction in cell viability incubated for 72 hrs by MTT assay; assay type: functional, cell-based; conditions: A549, 72 h
Method in brief: (§1)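 Cells (ATCC) grown in DMEM with 10 FBS, penicillin/streptomycin, 2 mM glutamine, 37 °C, 5 CO2. 5000 cells/well seeded; after 24 h, freshly prepared dilutions at five concentrations (0.01–100 μM) added for 72 h. MTT read-out; absorbance converted to percentage growth by NIH formulas. Two experiments in quadruplicate; IC50 by linear regression.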

[2] = test system: CFPAC-1; assay: Antiproliferative activity against human CFPAC-1 cells assessed as reduction in cell viability incubated for 72 hrs by MTT assay; assay type: functional, cell-based; conditions: Homo sapiens, CFPAC-1, 72 h; read-out: IC50; method in brief: as §1
[3] = test system: HCT-116; assay: Antiproliferative activity against human HCT116cells assessed as reduction in cell viability incubated for 72 hrs by MTT assay; assay type: functional, cell-based; conditions: HCT-116, 72 h; method in brief: as §1
[4] = test system: HeLa; assay: Antiproliferative activity against human HeLa cells assessed as reduction in cell viability incubated for 72 hrs by MTT assay; assay type: functional, cell-based; method in brief: as §1
[5] = test system: HepG2; assay: Antiproliferative activity against human HepG2 cells assessed as reduction in cell viability incubated for 72 hrs by MTT assay; assay type: functional, cell-based; conditions: HepG2, 72 h; method in brief: as §1
[6] = test system: MCF7; assay: Antiproliferative activity against human MCF7 cells assessed as reduction in cell viability incubated for 72 hrs by MTT assay; assay type: functional, cell-based; conditions: MCF7, 72 h; method in brief: as §1
[7] = test system: SW-620; assay: Antiproliferative activity against human SW620 cells assessed as reduction in cell viability incubated for 72 hrs by MTT assay; assay type: functional, cell-based; conditions: SW-620, 72 h; method in brief: as §1
[8] = test system: HFF; assay: Cytotoxicity against human HFF cells assessed as reduction in cell viability incubated for 72 hrs by MTT assay; assay type: cell-based; method in brief: as §1
[9] = test system: Cytomegalovirus; assay: Antiviral activity against Cytomegalovirus AD169 infected in human HELF cells assessed as reduction in virus-induced cytopathogenicity incubated for 7 days by Giemsa staining based microscopic analysis; assay type: functional, organism-based; conditions: Human betaherpesvirus 5, AD169, HELF, 168 h
Method in brief: (§2)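 Confluent HEL fibroblasts infected with CMV (Davis or AD-169) at 100 PFU/well for 2 h. Residual virus removed, then medium with graded compound concentrations added (duplicate). Incubated 7 days at 37 °C. Cytopathogenicity scored microscopically after ethanol fixation and Giemsa staining. EC50 read from plots of % cytopathogenicity versus concentration.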

[10] = test system: Cytomegalovirus; assay: Antiviral activity against Cytomegalovirus Davis infected in human HELF cells assessed as reduction in virus-induced cytopathogenicity incubated for 7 days by Giemsa staining based microscopic analysis; assay type: functional, organism-based; conditions: Human betaherpesvirus 5, Davis, 168 h; method in brief: as §2
[11] = test system: Human alphaherpesvirus 3; assay: Antiviral activity against thymidine kinase deficient Varicella zoster virus infected in human HELF cells assessed as reduction in virus-induced cytopathogenicity incubated for 7 days by Giemsa staining based microscopic analysis; assay type: functional, organism-based; conditions: Human alphaherpesvirus 3, HELF, 168 h
[12] = test system: Human alphaherpesvirus 3; assay: Antiviral activity against thymidine kinase positive Varicella zoster virus infected in human HELF cells assessed as reduction in virus-induced cytopathogenicity incubated for 7 days by Giemsa staining based microscopic analysis; assay type: functional, organism-based; conditions: Human alphaherpesvirus 3, HELF, 168 h
[13] = Cytotoxicity against human HELF cells assessed as minimum cytotoxic concentration by observing alteration in cell morphology incubated for 3 days by microscopic analysis; assay type: cell-based; conditions: for MCC at 72 h: HELF cells
Method in brief: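 Read-out is the minimum cytotoxic concentration (MCC): the lowest compound concentration giving a microscopically detectable change in cell morphology. Measured on confluent human embryonic lung (HEL) fibroblast cultures exposed to a range of compound concentrations.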

[14] = test system: Influenza A virus; assay: Antiviral activity against Influenza A virus (A/Ned/378/05(H1N1)) infected in dog MDCK cells assessed as reduction in virus-induced cytopathogenicity incubated for 7 days by microscopic analysis; assay type: functional, organism-based
[15] = test system: Influenza A virus H3N2; assay: Antiviral activity against Influenza A virus (A/HK/7/87(H3N2)) infected in dog MDCK cells assessed as reduction in virus-induced cytopathogenicity incubated for 7 days by microscopic analysis; assay type: functional, organism-based; conditions: A/Hong Kong/7/1987(H3N2)
[16] = test system: Influenza B virus; assay: Antiviral activity against Influenza B virus (B/Ned/537/05) infected in dog MDCK cells assessed as reduction in virus-induced cytopathogenicity incubated for 7 days by microscopic analysis; assay type: functional, organism-based
[17] = test system: Influenza A virus; assay: Antiviral activity against Influenza A virus (A/Ned/378/05(H1N1)) infected in dog MDCK cells assessed as reduction in virus-induced cytopathogenicity incubated for 7 days by MTS assay; assay type: functional, organism-based
[18] = test system: Influenza A virus H3N2; assay: Antiviral activity against Influenza A virus (A/HK/7/87(H3N2)) infected in dog MDCK cells assessed as reduction in virus-induced cytopathogenicity incubated for 7 days by MTS assay; assay type: functional, organism-based; conditions: A/Hong Kong/7/1987(H3N2)
[19] = test system: Influenza B virus; assay: Antiviral activity against Influenza B virus (B/Ned/537/05) infected in dog MDCK cells assessed as reduction in virus-induced cytopathogenicity incubated for 7 days by MTS assay; assay type: functional, organism-based
[20] = test system: Human alphaherpesvirus 1; assay: Antiviral activity against Herpes simplex virus 1 KOS infected in human HELF cells assessed as reduction in virus-induced cytopathogenicity incubated for 7 days by microscopic analysis; assay type: functional, organism-based; conditions: strain KOS
[21] = test system: Human alphaherpesvirus 2; assay: Antiviral activity against Herpes simplex virus 2 G infected in human HELF cells assessed as reduction in virus-induced cytopathogenicity incubated for 7 days by microscopic analysis; assay type: functional, organism-based
[22] = test system: Human alphaherpesvirus 1; assay: Antiviral activity against Herpes simplex virus 1 TK-KOS-ACV infected in human HELF cells assessed as reduction in virus-induced cytopathogenicity incubated for 7 days by microscopic analysis; assay type: functional, organism-based
[23] = test system: Human adenovirus 2; assay: Antiviral activity against Human adenovirus 2 infected in human HELF cells assessed as reduction in virus-induced cytopathogenicity incubated for 7 days by microscopic analysis; assay type: functional, organism-based; conditions: for EC50: Human mastadenovirus C, 168 h
[24] = test system: Human coronavirus 229E; assay: Antiviral activity against Human coronavirus 229E infected in human HELF cells assessed as reduction in virus-induced cytopathogenicity incubated for 7 days by microscopic analysis; assay type: functional, organism-based
[25] = test system: Coxsackievirus B4; assay: Antiviral activity against Human coxsackievirus B4 infected in vero cells assessed as reduction in virus-induced cytopathogenicity incubated for 7 days by microscopic analysis; assay type: functional, organism-based
[26] = test system: Reovirus sp.; assay: Antiviral activity against Reovirus infected in vero cells assessed as reduction in virus-induced cytopathogenicity incubated for 7 days by microscopic analysis; assay type: functional, organism-based
[27] = test system: Sindbis virus; assay: Antiviral activity against Sindbis virus infected in vero cells assessed as reduction in virus-induced cytopathogenicity incubated for 7 days by microscopic analysis; assay type: functional, organism-based
[28] = Cytotoxicity against human HELF cells assessed as reduction in cell viability incubated for 3 days by coulter counter method; assay type: cell-based; conditions: 72 h
Method in brief: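 HEL cells seeded at 5 x 10^3/well and allowed to proliferate 24 h, then exposed to graded compound concentrations for 3 days at 37 °C. Cell number counted with a Coulter counter.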

Structure (SMILES)	IC50 [1] [µM]	IC50 [2] [µM]	IC50 [3] [µM]	IC50 [4] [µM]	IC50 [5] [µM]	IC50 [6] [µM]	IC50 [7] [µM]	IC50 [8] [µM]	other results
CCCCCc1ccc(-c2cn(C[C@H](O)[C@H]3OC(=O)C(OCc4ccccc4)=C3OCc3ccccc3)nn2)cc1	6.22	9.89	13.8	8.39	7.46	9.01	12.2	> 100	–
O=C1O[C@H]([C@@H](O)Cn2cc(CNS(=O)(=O)c3ccc(Cl)cc3)nn2)C(OCc2ccccc2)=C1OCc1ccccc1	2.87	38.9	8.38	13.6	7.51	4.17	18	0.02	–
O=C1O/C(=C\Cn2cc(CCO)nn2)C(OCc2ccccc2)=C1OCc1ccccc1	> 100	43.4	27.9	27.9	39	37.2	41.9	25.6	EC50 [9]: > 100 µM; EC50 [10]: > 100 µM; EC50 [11]: 78.1 µM; EC50 [12]: > 100 µM; MCC at 72 h [13]: > 100 µM; Activity [14]: inactive; Activity [15]: inactive; Activity [16]: inactive; Activity [17]: inactive; Activity [18]: inactive; Activity [19]: inactive; Activity [20]: inactive; Activity [21]: inactive; Activity [22]: inactive; Activity [23]: inactive; Activity [24]: inactive; Activity [25]: inactive; Activity [26]: inactive; Activity [27]: inactive
O=C1O[C@H]([C@@H](O)CO)C(O)=C1O [ASCORBIC ACID]	> 100	> 100	> 100	> 100	> 100	> 100	> 100	> 100	–
Nc1ccn([C@H]2CC[C@@H](CO)O2)c(=O)n1 [ZALCITABINE]	–	–	–	–	–	–	–	–	MCC at 72 h [13]: > 250 µM; EC50 [23]: 10 µM
Nc1nc2c(ncn2COCCO)c(=O)[nH]1 [ACYCLOVIR]	–	–	–	–	–	–	–	–	MCC ([13]; 72 h): 250 to 440 µM; CC50 [28]: > 440 µM; EC50 ([21]; Human alphaherpesvirus 2, G, 168 h): 2000 nM; EC50 ([22]; Human alphaherpesvirus 1, TK-KOS-ACV, 168 h): 17 µM; EC50 [23]: 5.8 µM
O=C1O[C@H]([C@@H](O)Cn2cc(CNS(=O)(=O)c3ccc(F)cc3)nn2)C(OCc2ccccc2)=C1OCc1ccccc1	22.5	34.7	22.9	25	18.3	26.8	41.1	0.03	–
O=C1O/C(=C\Cn2cc(C3CC3)nn2)C(OCc2ccccc2)=C1OCc1ccccc1	> 100	97.1	32.4	76.8	53.1	9.27	29.5	17	–

Reference: ChEMBL document CHEMBL4406859, “Antitumor and antiviral activities of 4-substituted 1,2,3-triazolyl-2,3-dibenzyl-L-ascorbic acid derivatives” (Eur J Med Chem, 2019)
